Laboratory results as given in ChEMBL document CHEMBL1132298, “Synthesis and antimalarial activity of cyclic peroxides, 1,2,4,5, 7-pentoxocanes and 1,2,4,5-tetroxanes” (J Med Chem, 1999).

Experiments:
FM3A [1] = assay: In vitro cytotoxicity in mouse mammary tumor FM3A cells; Nontoxic at a 1*10^-4 M concentration.; type: functional, cell-based
Mus musculus [2] = assay: In vivo antimalarial activity against Plasmodium berghei NK 65 in mice (Mus musculus) at 20 mg/kg/day; type: functional
Summary of the method: (§1)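 Male ICR mice, 5 weeks old, 22-25 g, five per group. Infected iv (tail vein) with 1 × 10⁶ P. berghei NK 65 parasitized erythrocytes in 0.2 mL 0.9% NaCl. Compound in DMSO given ip once daily on days 0-3, first dose 2 h after inoculation. Controls were DMSO-dosed. Day-4 parasitemia counted on Giemsa tail-blood smears (1 × 10⁴ RBCs). Percent suppression relative to controls, mean of five mice.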

Mus musculus [3] = assay: In vivo antimalarial activity against Plasmodium berghei NK 65 in mice (Mus musculus) at 50 mg/kg/day; type: functional; summary of the method: as §1
FM3A [4] = assay: Selectivity index as EC50 FM3A /EC50 Plasmodium falciparum; type: functional
Plasmodium falciparum [5] = assay: Antiparasitic activity against Plasmodium falciparum FCR-3
FM3A [6] = assay: In vitro cytotoxicity in mouse mammary tumor FM3A cells; type: functional, cell-based
Plasmodium falciparum [7] = assay: In vitro antimalarial activity against chloroquine-sensitive Plasmodium falciparum FCR3; Not toxic at 100uM; type: functional, organism-based

Compound | EC50 (FM3A [1]) | Growth inhibition (Mus musculus [2]) [%] | Growth inhibition (Mus musculus [3]) [%] | Selectivity (FM3A [4]) | EC50 (Plasmodium falciparum [5]) [nM] | EC50 (FM3A [6]) [nM] | EC50 (Plasmodium falciparum [7])
O=C(CCCC1OOC2CCCC(c3ccc(F)cc3)(OO1)O2)c1ccc(F)cc1 (stereo not given) | Not toxic | 0 | 0 | >141 | 710 |  | 
COc1ccc(C(=O)CCC[C@H]2OO[C@H](CCCC(=O)c3ccc(OC)cc3)OO2)cc1 | Not toxic |  |  | >5 | 20000 |  | 
Fc1ccc(C23CCCC(OOC(c4ccccc4)OO2)O3)cc1 (stereo not given) |  |  |  | 4 | 2900 | 8100 | 
O=C(CCC[C@H]1OO[C@H](CCCC(=O)c2ccc(F)cc2)OO1)c1ccc(F)cc1 | Not toxic | 0 | 30 | >169 | 510 |  | 
Fc1ccc(C2OOC3CCCC(c4ccc(F)cc4)(OO2)O3)cc1 (stereo not given) |  |  |  | 5 | 1900 | 9000 | 
Fc1ccc(C23CCCC(OOC(C4CCCCC4)OO2)O3)cc1 (stereo not given) |  |  |  | 17 | 150 | 2500 | 
CCCCCCC[C@H]1OO[C@H](CCCCCCC)OO1 | Not toxic |  |  | >67 | 1500 |  | 
C[C@@H]1CC[C@H]2[C@@H](C)C(=O)O[C@@H]3O[C@@]4(C)CC[C@@H]1[C@]32OO4 [ARTEMISININ] |  | 93 | 100 |  | 7.8 | 10000 | 
O=C(CCCC1OOC2CCCC(c3ccccc3)(OO1)O2)c1ccccc1 (stereo not given) | Not toxic |  |  | >77 | 1300 |  | 
c1ccc([C@H]2OO[C@H](c3ccccc3)OO2)cc1 | Not toxic | 6 | 50 | >91 | 1100 |  | 
C1CCC([C@H]2OO[C@H](C3CCCCC3)OO2)CC1 |  | 50 | 96 | 55 | 200 | 11000 | 
c1ccc(C2OOC3CCCC(c4ccccc4)(OO2)O3)cc1 (stereo not given) |  |  |  | 36 | 1400 | 50000 | 
CCCCCCCC1OOC2CCCC(c3ccccc3)(OO1)O2 (stereo not given) |  |  |  |  | 1500 | 12000 | 
O=C(CCC[C@H]1OO[C@H](CCCC(=O)c2ccccc2)OO1)c1ccccc1 | Not toxic | 30 | 40 | >250 | 400 |  | 
c1ccc(C[C@H]2OO[C@H](Cc3ccccc3)OO2)cc1 | Not toxic |  |  | >7 | 14000 |  | 
Fc1ccc(C2OOC(c3ccc(F)cc3)OO2)cc1 (stereo not given) | Not toxic | 50 | 90 | >200 | 500 |  | 
c1ccc(C23CCCC(OOC(C4CCCCC4)OO2)O3)cc1 (stereo not given) |  | 0 | 15 | 48 | 210 | 10000 | 
COc1ccc(C2OOC(c3ccc(OC)cc3)OO2)cc1 (stereo not given) | Not toxic |  |  | >127 | 790 |  | 
CC(C)(C)C1OOC2CCCC(c3ccccc3)(OO1)O2 (stereo not given) |  |  |  | 2 | 17000 | 26000 | 
COc1ccc(C(=O)CCCC2OOC3CCCC(c4ccc(OC)cc4)(OO2)O3)cc1 (stereo not given) |  |  |  | 19 | 930 | 18000 | 
O=C(CCC[C@H]1OO[C@@H](CCCC(=O)c2ccccc2)OO1)c1ccccc1 | Not toxic |  |  | >8 | 12000 |  | 
FC(F)(F)c1ccccc1C1OOC(c2ccccc2C(F)(F)F)OO1 (stereo not given) |  |  |  | 5 | 600 | 3000 | 
FC(F)(F)c1ccc(C2OOC(c3ccc(C(F)(F)F)cc3)OO2)cc1 (stereo not given) | Not toxic |  |  |  |  |  | Not toxic
CCC(CC)C1OOC2CCCC(c3ccccc3)(OO1)O2 (stereo not given) |  | 15 | 18 | 65 | 510 | 33000 | 
Fc1ccc(C2OOC3CCCC(c4ccccc4)(OO2)O3)cc1 (stereo not given) |  |  |  | 6 | 2800 | 17000 | 
